Measured values published in ChEMBL document CHEMBL1926514, “Pyridobenzothiazole derivatives as new chemotype targeting the HCV NS5B polymerase” (Bioorg Med Chem, 2012).
Each block holds one molecule with its values, some of them ahead of it. Calls of active or inactive are those of the source. The calls are words filed in the database; no cut-off is given here.

Experiments:
Hepatitis C virus [1] = assay: Inhibition of HCV genotype 1b recombinant NS5B Cdelta21 polymerase expressed in Escherichia coli assessed as [3H]UTP incorporation into RNA/RNA homopolymeric template (rA)40/(rU)20 at 10 uM after 40 mins by liquid scintillation counting in presence of increase concentration of RNA primer/template; conditions: Hepatitis C virus subtype 1b
Outline: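 NS5BΔC21 [³H]-UTP incorporation assay on (rA)40/(rU)20 at 25 °C for 40 min, with DE-81 filter scintillation read-out. Inhibitor was held at a fixed subsaturating dose while the RNA primer/template was raised across two increasing doses; inhibitor was preincubated 5 min on ice with enzyme and RNA before UTP addition.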

Hepatitis C virus [2] = assay: Inhibition of HCV genotype 1b recombinant NS5B Cdelta21 polymerase expressed in Escherichia coli assessed as [3H]UTP incorporation into RNA/RNA homopolymeric template (rA)40/(rU)20 after 40 mins by liquid scintillation counting; set-up: species or system Hepatitis C virus subtype 1b
Outline: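 E. coli-expressed NS5BΔC21 (genotype 1b), purified on DEAE and heparin columns, was used at 25–50 nM. Buffer: 50 mM Tris–HCl pH 8.0, 1 mM DTT, 0.25 mg/mL BSA, 0.25 mM MnCl₂, with (rA)40/(rU)20 primer/template. Inhibitor was preincubated 5 min on ice with enzyme and RNA, then [³H]-UTP (37 Ci/mmol) was added for 40 min at 25 °C. Product was captured on DE-81 filters and counted by scintillation. IC50 is the mean of at least three experiments.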

Hepatitis C virus [3] = assay: Antiviral activity against HCV genotype 1b infected in human HuH5.2 cells assessed as inhibition of […] after 72 hrs by luciferase reporter gene assay; assay type: functional, organism-based, Hepacivirus hominis; conditions: Huh-5-2, 72 h
Outline: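 Four-step 1-to-5 dilution series were tested for 72 h at 37 °C, 5% CO₂. Cells were washed with PBS and lysed 5 min at room temperature, and luciferase luminescence was read as % of untreated controls. EC50 and EC90 came from dose–response curves; at least three independent experiments.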

[4] = Cytotoxicity against human HuH5.2 cells after 72 hrs by MTS assay; assay type: cell-based, Huh-5-2
Outline: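 Metabolic activity was read as absorbance at 498 nm, with OD converted to % of untreated controls. CC50 came from the dose–response curve as 50% reduction of metabolic activity.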

Hepatitis C virus [5] = assay: Inhibition of HCV genotype 1b recombinant NS5B Cdelta21 polymerase expressed in Escherichia coli assessed as [3H]UTP incorporation into RNA/RNA homopolymeric template (rA)40/(rU)20 at 10 uM after 40 mins by liquid scintillation counting in presence of increase concentration of UTP; conditions: Hepatitis C virus subtype 1b
Outline: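 NS5BΔC21 [³H]-UTP incorporation assay on (rA)40/(rU)20 at 25 °C for 40 min, with filter-binding scintillation read-out. Inhibition was measured at varying UTP concentrations; inhibitor was preincubated 5 min on ice with enzyme and RNA template.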

SMILES: COc1ccc2sc3c(C(=O)O)cc(-c4ccccc4)c(=O)n3c2c1
- IC50 (Hepatitis C virus [2]): > 40 µM
- EC50 (Hepatitis C virus [3]): 51.2 µM
- CC50 at 72 h [4]: 51.8 µM

SMILES: O=C(O)c1cc(-c2ccccc2)c(=O)n2c1sc1ccc(F)cc12
- IC50 (Hepatitis C virus [2]): > 40 µM
- EC50 (Hepatitis C virus [3]): > 100 µM
- CC50 at 72 h [4]: > 100 µM

SMILES: COc1ccc2c(c1)-n1c(c(C(=O)O)cc(-c3ccccc3)c1=O)S2(=O)=O
- IC50 (Hepatitis C virus [2]): > 40 µM
- EC50 (Hepatitis C virus [3]): 89.7 µM
- CC50 at 72 h [4]: > 100 µM

SMILES: CC(C)CCOc1ccc2sc3c(C(=O)O)cc(-c4ccccc4)c(=O)n3c2c1
- IC50 (Hepatitis C virus [2]): > 40 µM
- EC50 (Hepatitis C virus [3]): 54 µM
- CC50 at 72 h [4]: 55 µM

SMILES: O=C(O)c1cc(-c2ccccc2)c(=O)n2c1S(=O)(=O)c1ccc(F)cc1-2
- IC50 (Hepatitis C virus [2]): > 40 µM
- EC50 (Hepatitis C virus [3]): 66 µM
- CC50 at 72 h [4]: > 100 µM

SMILES: O=C(O)C1=CC(=C(c2ccc(O)c(C(=O)O)c2)c2ccc(O)c(C(=O)O)c2)C=CC1=O [AURINTRICARBOXYLIC ACID]
- IC50 (Hepatitis C virus [2]): 15 µM

Further lines, with some results ahead:

- IC50 (Hepatitis C virus [2]): 23 µM
- EC50 (Hepatitis C virus [3]): > 56.5 µM
SMILES: O=C(O)c1cc(C2CCCCC2)c(=O)n2c1sc1ccc(OC3CCCCC3)cc12
- inhibition (Hepatitis C virus [1]): inactive
- CC50 at 72 h [4]: > 56.5 µM
- inhibition (Hepatitis C virus [5]): Active

- IC50 (Hepatitis C virus [2]): > 40 µM
- EC50 (Hepatitis C virus [3]): > 100 µM
SMILES: O=C(O)c1ccc(=O)n2c1sc1ccc(OC3CCCCC3)cc12
- CC50 at 72 h [4]: > 100 µM

- IC50 (Hepatitis C virus [2]): > 40 µM
- EC50 (Hepatitis C virus [3]): 53.5 µM
SMILES: O=C(O)c1cc(C2CCCCC2)c(=O)n2c1sc1ccccc12
- CC50 at 72 h [4]: > 100 µM

- IC50 (Hepatitis C virus [2]): > 40 µM
- EC50 (Hepatitis C virus [3]): > 100 µM
SMILES: CC(=O)c1cc(C(=O)O)c2sc3ccc(OC4CCCCC4)cc3n2c1=O
- CC50 at 72 h [4]: > 100 µM

- IC50 (Hepatitis C virus [2]): 11 µM
- EC50 (Hepatitis C virus [3]): > 100 µM
SMILES: O=C(O)c1cc(-c2ccccc2)c(=O)n2c1sc1ccc(OC3CCCCC3)cc12
- inhibition (Hepatitis C virus [1]): inactive
- CC50 at 72 h [4]: > 100 µM
- inhibition (Hepatitis C virus [5]): Active

- IC50 (Hepatitis C virus [2]): 19 µM
- EC50 (Hepatitis C virus [3]): 55.8 µM
SMILES: O=C(O)c1cc(-c2ccccc2)c(=O)n2c1S(=O)(=O)c1ccc(OC3CCCCC3)cc1-2
- inhibition (Hepatitis C virus [1]): inactive
- CC50 at 72 h [4]: > 100 µM
- inhibition (Hepatitis C virus [5]): Active
